An excerpt weighted towards active compounds, which were near 2.6% of everything screened.
S100A4 MyoIIA – S100A4-myosin IIA interaction inhibition; inhibition, % at 10.7 µM; S100A4/TAMRA-MyoIIA peptide fluorescence polarization; 360,000 tested, 0.14% active;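 active = mean inhibition of at least 70% across replicates, with every replicate also reaching that level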
Target sequence (P26447 whole entry, looked up): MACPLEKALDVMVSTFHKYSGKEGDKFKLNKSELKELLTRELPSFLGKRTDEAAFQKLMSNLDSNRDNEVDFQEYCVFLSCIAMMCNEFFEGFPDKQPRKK
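Test system – S100A4 monomer (human) · Compound – single-point compound testing · Schedule – 5 min incubation before reading · Probe or stimulus – TAMRA-labelled myosin IIA heavy-chain peptide probe, 5 nM · Benchmarks – neutral control DMSO, positive control TFP · Medium – Calcium-containing HEPES buffer, pH 7.2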
rRNA inh HTS – inhibits bacterial ribosomal RNA function over humanized ribosomes; E. coli WT GFP vs humanized-ribosome RFP mutants, fluorescence, 24 h; stronger effect = lower value; DMSO median 0, no signal -100; GFP signal change (wild-type ribosome), % (no concentration beside the values); 350,000 tested, 1.6% active; AID 720706;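 active = significant combined selectivity score with lowered wild-type GFP, culture density cut under 30%, mutant RFP and density less affected; inactive = any of these conditions unmet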
Env fusion inh – blocks HIV Env-driven cell-cell fusion; inhibition, % at 12.3 µM; HeLa-JRFL Env/CEM21 cell fusion, luciferase; AID 651610; 360,000 tested, 1.1% active;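 active = mean replicate inhibition score of at least 50 and every replicate individually at or above 50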;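 also: 0% = plate neutral controls and 100% = maraviroc near 300 nM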
Vif imaging – blocks HIV Vif function | HEK293T cells, Vif self-association by quenched fluorescence, imaging, 24 h | inhibition, % at 7.49 µM | 340,000 tested, 0.35% active; in the data active = inhibition above about 50%, passing the limit was not always enough
FN deposit inh – fibronectin deposition inhibition. inhibition, % at 12.6 µM. 350,000 tested, 0.086% active. AH1F fibroblasts, Alexa488-fibronectin deposition fluorescence, overnight;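 active = mean inhibition across replicates of 30% or more, regardless of how many single replicates reach that level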;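 also: positive control wells lacked labelled fibronectin entirely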
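Schedule: 1 h cell adhesion before compound, then overnight fibronectin incubation; test system: AH1F fibroblast monolayer depositing Alexa488-labelled fibronectin into matrix; quantity: 10000 AH1F cells per well; probe or stimulus: fluorescent fibronectin at 24 nM final; signal: fluorescence, ex 485 nm, em 525 nm; evaluation: percent inhibition as loss of matrix-bound fibronectin fluorescence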
miR122 inh – blocks miR-122 activity in Huh7 sensor cells; Huh7 miR-122 Renilla luciferase sensor, 48 h; neutral wells = 0, positive control = 100; activation (reporter increase), % at 12.5 µM; 340,000 tested, 0.3% active;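 active = mean replicate activation score at least 90 and every replicate individually at or above 90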;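 also: higher luciferase means less miR-122 activity so hits act as miR-122 inhibitors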
Numbers without * were called inactive; ? = inconclusive; . = no result given; [ ] = dose if it differs, or a comment.

SMILES	S100A4 MyoIIA	rRNA inh HTS	Env fusion inh	Vif imaging	FN deposit inh	miR122 inh
CC(C)(C)C(=O)N1CCN(c2ccnc3cc(Cl)ccc23)CC1	-2	-13	40	5	-5	-5
CC(=O)c1c(C)nc2ccc(C)cc2c1-c1ccccc1	-2	-36*	-1	10	3	-7
C[C@@H]1CN([C@@H](C)CO)C(=O)c2cccc(NC(=O)c3cnccn3)c2O[C@H]1CN(C)Cc1ccc(C(F)(F)F)cc1	12	-6	26[16.7 µM]	.	.	152*[16.7 µM]
CCCCC1(Cc2ccc(OC)c([N+](=O)[O-])c2)C(=O)N(c2ccccc2)N(c2ccccc2)C1=O	.	.	118*	.	1	-6
C=C(C)CSc1cc(C)nc2c(-c3ccccc3)c(C)nn12	9	-49*	61*	2	0	.
C[C@@H]1CCCCO[C@H](CN(C)Cc2ccc(C(=O)O)cc2)[C@H](C)CN([C@H](C)CO)C(=O)c2cc(NC(=O)C3CCCCC3)ccc2O1	3	3	11[16.7 µM]	.	.	-1[16.7 µM]
CNC(=O)C[C@@H]1CC[C@H]2[C@H](COc3ccc(NC(=O)Nc4cccc(F)c4)cc3C(=O)N2C)O1	.	0	-8[16.7 µM]	.	-18	-21[16.7 µM]
NC(c1csc(NC(=O)Nc2cccc(Cl)c2)n1)c1ccccc1Cl (stereo unspecified)	-2	-50	76*	8	7	53
NC(=O)NC(c1ccccc1)c1ccccc1	4	7	.	0	.	5
CCC(=O)NC(c1ccc(C)cc1)c1cc([N+](=O)[O-])c2cccnc2c1O (stereo unspecified)	.	.	26	-4	0	-12
Cc1ccccc1Nc1ccc2nonc2c1[N+](=O)[O-]	4	8	8	6	0	.
COc1ccc(-c2nn(-c3ccccc3)cc2C(=O)NC(=S)NNC(=O)c2ccncc2)cc1	-2	-38	32	60*	2	15
CCn1c(CCCOc2ccc(Cl)cc2Cl)n[nH]c1=S	4	-34*	-27	2	.	0
Fc1cc(Br)ccc1NC(=S)NCCc1ccccc1	3	-50*	.	0	.	.
O=C(C[C@@H]1C[C@H]2c3cc(NC(=O)C4CCC4)ccc3O[C@H]2[C@H](CO)O1)NCC(F)(F)F	-8	1	93*[16.7 µM]	.	-6	-1[16.7 µM]
COc1ccccc1NC(=O)CN1CCC(c2nc3ccc(C)cc3[nH]2)CC1	-3	-26*	7	18	0	7
COc1ccc(NC(=O)CN2CCC(C(N)=O)(N3CCCCC3)CC2)cc1	.	.	77*	1	.	.
Cc1ccc(S(=O)(=O)NN2C(=O)/C(=C/c3cccs3)SC2=S)cc1	14	-34*	-27	-6	0	-5
N#CC1C(=O)c2ccccc2C1c1ccccc1 (stereo unspecified)	8	-51	-396	?	38*	.
COc1ccccc1OCc1ccc(C(=O)Nc2cc(OC)c(OC)c(OC)c2)o1	-1	-22*	8	-10	-5	-5
CC(C)NC(=O)Nc1ccc2c(c1)C(=O)N([C@@H](C)CO)C[C@H](C)[C@H](CN(C)C(=O)NC1CCCCC1)O2	0	0	-13[16.7 µM]	.	.	-2[16.7 µM]
Cc1cc(SCCC(=O)O)nc2ccccc12	.	.	.	14	.	-2
COc1ccc(S(=O)(=O)Nc2ccc3c(c2)C(=O)N([C@@H](C)CO)C[C@@H](C)[C@H](CN(C)S(=O)(=O)c2cccs2)OCCCC[C@H](C)O3)cc1	-25	-1	3[16.7 µM]	.	3	4[16.7 µM]
Clc1ccc(-c2c[n+](Cc3ccc(Br)cc3)c3n2CCCCC3)cc1	-4	-52*	14	-4	-8	.
COCCOC(=O)c1c(C)oc2ccc(NS(=O)(=O)c3ccccc3)cc12	5	-26	.	-3	.	3
SMILES	S100A4 MyoIIA	rRNA inh HTS	Env fusion inh	Vif imaging	FN deposit inh	miR122 inh
Cc1cc(NCc2ccccn2)n2ncc(-c3ccc(Cl)cc3)c2n1	-2	16	-42	-1	18	-17
Nc1ccc(C(=O)C(=O)c2ccc(N)cc2)cc1	0	0	5	12	13	2
Cc1noc(C)c1NC(=O)Nc1ccc2c(c1)C(=O)N([C@@H](C)CO)C[C@@H](C)[C@H](CN(C)S(C)(=O)=O)OCCCC[C@@H](C)O2	-11	3	.	.	.	.
Cc1ccc(C(=O)NC(C(=O)Nc2ccccc2)c2ccccc2)cc1 (stereo unspecified)	-6	-15	-17	-16	4	5
C[C@H]1CN([C@@H](C)CO)C(=O)c2cccc(NS(=O)(=O)c3ccc(Cl)cc3)c2O[C@H]1CN(C)C(=O)Nc1ccccc1	27	-8	.	.	.	-5[16.7 µM]
COc1ccc(NS(=O)(=O)c2cccs2)cn1	-6	4	-10	-1	5	-1
O=S(=O)(c1ccccc1)[C@@]1(c2ccccc2)C[C@@H]2ON=C(c3cccc(Br)c3)[C@@H]2C1	-4	-8	79*	-5	11	-9
CCN(CC)CC(=O)Nc1cccc(S(=O)(=O)N2CCCC2)c1	2	2	-10	2	4	-3
CCn1c(=O)c(CCC(=O)N2CCN(c3ccccn3)CC2)c(C)c2c(C)nn(-c3cccc(C)c3)c21	-2	4	58*	-2	5	-4
Fc1cc2[nH]c(=S)[nH]c2cc1Cl	3	4	57*	-1	-5	.
CCC(=O)N(C1=C(NC(C)C)C(=O)c2ccccc2C1=O)C(C)C	-2	-14	28	-1	-1	-11
O=C(CN1C(=O)c2ccccc2S1(=O)=O)c1ccccc1F	-6	18	33	5	4	-9
CCCN1C[C@H](C)[C@H](OC)CN(C)C(=O)c2ccc(NC(=O)c3cccc(OC)c3)cc2OC[C@H]1C	-65	1	5[16.7 µM]	.	-2	4[16.7 µM]
C[C@@H]1CN([C@@H](C)CO)C(=O)c2cccc(NC(=O)C3CC3)c2O[C@@H]1CN(C)S(C)(=O)=O	124*	5	-44[16.7 µM]	.	.	0[16.7 µM]
CCN(CC)S(=O)(=O)c1ccc(N2CCCC2)c(NC(=O)Cc2ccccc2)c1	14	-3	13	-4	8	16
CN(c1ccc(C(=O)Nc2cccc(O)c2)cc1)S(=O)(=O)c1ccccc1	-2	-27	0	6	10	0
Cc1cccc(CN2CCSCCS2(=O)=O)c1	3	-8	61*	.	-5	.
O=C(O)c1cccc2cccc(-c3c4ccc(=O)c(O)c-4oc4c(O)c(O)ccc34)c12	4	-22*	0	3	6	.

Compound activity as filed in PubChem.
